What all share (type): functional
Assay [1] has as its system Staphylococcus epidermidis. Kind of assay: Minimum inhibition concentration in vitro determined against Staphylococcus epidermidis 3519. The gist of the method:
(§1)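 Agar dilution on brain-heart infusion (BHI) agar with twofold dilutions from a 2000 µg/mL stock, giving final test concentrations of 200-0.005 µg/mL. Organisms were grown overnight in BHI broth at 36 °C, and about 10⁴ organisms were inoculated per plate. Plates were incubated 18 h at 36 °C. MIC was the lowest concentration with no visible growth.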

Assay [2] deals with Escherichia coli. The experiment in a line: Minimum inhibition concentration in vitro determined against Escherichia coli juhl. Put shortly:
as §1

In a further assay the test system is Klebsiella aerogenes. Kind of assay: Minimum inhibition concentration in vitro determined against Enterobacteri aerogenes ATCC 13048. The gist of the method: as §1
A further assay deals with Acinetobacter. Kind of assay: Minimum inhibition concentration in vitro determined against Acinetobacter sp CMX669. The gist of the method:
as §1

For assay [3], the system named is Pseudomonas aeruginosa. Kind of assay: Minimum inhibition concentration in vitro determined against Pseudomona aeruginosa K799/WT. Put shortly: as §1
The next assay has as its system Streptococcus pyogenes. Kind of assay: Minimum inhibition concentration in vitro determined against Streptococcus pyogenes 930. Put shortly:
as §1

For assay [4], the system named is Staphylococcus aureus. The experiment in a line: Minimum inhibition concentration in vitro determined against Staphylococcus aureus CMX 686B. The gist of the method: as §1
For assay [5], the system named is Enterococcus faecium. The experiment in a line: 0 Minimum inhibition concentration was determined against Streptococcus faecium ATCC 8043 (in vitro). The gist of the method: as §1
Another assay relates to Klebsiella pneumoniae. Kind of assay: Minimum inhibition concentration in vitro determined against Klebsiella pneumoniae 8045. Put shortly: as §1
The subject of assay [6] is Staphylococcus aureus. The experiment in a line: Minimum inhibition concentration in vitro determined against Staphylococcus aureus ATCC 6538P. Put shortly:
as §1

In assay [7] the test system is Pseudomonas aeruginosa. Kind of assay: Minimum inhibition concentration in vitro determined against Pseudomona aeruginosa 5007. The gist of the method: as §1
Assay [8] deals with Mus musculus. Kind of assay: In vivo inhibitory activity against Escherichia coli Juhl after peroral administration in mice. The settings on record: po. Put shortly: (§2)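 Female CF-1 mice (~20 g) were infected ip with 0.5 mL of an 18-h BHI culture of E. coli Juhl in 5% hog gastric mucin at 100× LD50. The LD50 had been set beforehand by 10-fold dilutions and Reed-Muench. Compound in water or dilute NaOH was given sc or po, split equally at 1 and 5 h post-infection. Groups of 10 mice got ≥3 doses, with 10 untreated controls. ED50 was calculated from day-6 cumulative mortality by trimmed Logit.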

Assay [9] has as its system Mus musculus. Kind of assay: In vivio inhibitory activity against Escherichia coli Juhl after subcutaneous administration in mice. Conditions: sc. Put shortly:
as §2

Assay [10] relates to Enterococcus faecium. The experiment in a line: Minimum inhibition concentration in vitro determined against Streptococcus faecium ATCC 8043. The gist of the method: as §1
In assay [11] the test system is Escherichia coli. Kind of assay: Compound was evaluated for inhibitory activity against Escherichia coli Juhl (in vivo). Conditions: in the assay text read “in vitro” for “in vivo”.
Assay [12] has as its system Mus musculus. The experiment in a line: In vivo inhibitory activity of teh compound against Escherichia coli Juhl after peroral administration in mice. Conditions: po. Put shortly:
as §2

The mark [13] stands for this setting: Escherichia coli, read-out: MIC.

Molecules are shown by their SMILES. Converted amounts (≈) assume the structure as drawn.

By MIC is commonly meant the smallest concentration in the dilution series that meets the test's criterion for growth inhibition. As a reminder, the ED50 is the dose at which the effect has come halfway, by size or by number of responders.

In the case of `CN1CCN(c2cc3c(cc2F)c(=O)c(C(=O)O)cn3-c2ccc3c(c2)OCO3)CC1`, the MIC in assay [1] came out at 1.56 µg/mL (≈ 3.67 µM); with Escherichia coli [2] (setting [13]), 0.78 µg/mL (≈ 1.83 µM); in the assay on Klebsiella aerogenes, 0.78 µg/mL (≈ 1.83 µM); in the assay on Acinetobacter, 0.78 µg/mL (≈ 1.83 µM); against Pseudomonas aeruginosa [3], 6.2 µg/mL (≈ 14.6 µM); in the assay on Streptococcus pyogenes it was 12.5 µg/mL (≈ 29.4 µM). Further, the MIC in the assay with Staphylococcus aureus [4] is 0.78 µg/mL (≈ 1.83 µM); in the assay with Enterococcus faecium [5] it was 50 µg/mL (≈ 118 µM); against Klebsiella pneumoniae, 0.2 µg/mL (≈ 0.47 µM); against Staphylococcus aureus [6], 0.78 µg/mL (≈ 1.83 µM); against Pseudomonas aeruginosa [7], 6.2 µg/mL (≈ 14.6 µM).

Consider `CN1CCN(c2cc3c(cc2F)c(=O)c(C(=O)O)cn3-c2ccc(F)cc2)CC1` [DIFLOXACIN], for which the MIC stood at 0.39 µg/mL (≈ 0.976 µM) in assay [1]; 0.2 µg/mL (≈ 0.501 µM) in the assay on Escherichia coli [2] (setting [13]); 0.78 µg/mL (≈ 1.95 µM) against Klebsiella aerogenes; 0.2 µg/mL (≈ 0.501 µM) in the assay with Acinetobacter; 1.56 µg/mL (≈ 3.91 µM) in the assay with Pseudomonas aeruginosa [3]; 1.56 µg/mL (≈ 3.91 µM) against Streptococcus pyogenes. Further, the minimum inhibitory concentration (MIC) against Staphylococcus aureus [4] was found to be 0.2 µg/mL (≈ 0.501 µM); against Klebsiella pneumoniae, 0.1 µg/mL (≈ 0.25 µM); with Enterococcus faecium [10], 1.56 µg/mL (≈ 3.91 µM); in the assay with Escherichia coli [11] it was 0.2 µg/mL (≈ 0.501 µM); against Staphylococcus aureus [6] it was 0.2 µg/mL (≈ 0.501 µM); in the assay with Pseudomonas aeruginosa [7], 1.56 µg/mL (≈ 3.91 µM). Besides, the ED50 with Mus musculus [8] is 3.1 mg/kg; in the assay with Mus musculus [9], 1.6 mg/kg.

As to `CCn1cc(C(=O)O)c(=O)c2cc(F)c(N3CCNCC3)cc21` [NORFLOXACIN], the MIC amounted to 1.56 µg/mL (≈ 4.89 µM) in assay [1]; 0.1 µg/mL (≈ 0.313 µM) against Escherichia coli [2]; 0.1 µg/mL (≈ 0.313 µM) with Escherichia coli [2] (setting [13]); 0.2 µg/mL (≈ 0.626 µM) against Klebsiella aerogenes; 6.2 µg/mL (≈ 19.4 µM) against Acinetobacter; 0.39 µg/mL (≈ 1.22 µM) with Pseudomonas aeruginosa [3]. For the same compound, the minimum inhibitory concentration (MIC) with Streptococcus pyogenes worked out at 3.1 µg/mL (≈ 9.71 µM); against Staphylococcus aureus [4], 0.78 µg/mL (≈ 2.44 µM); with Klebsiella pneumoniae, 0.1 µg/mL (≈ 0.313 µM); in the assay with Enterococcus faecium [10], 0.78 µg/mL (≈ 2.44 µM); against Staphylococcus aureus [6] it was 0.78 µg/mL (≈ 2.44 µM); against Pseudomonas aeruginosa [7], 0.39 µg/mL (≈ 1.22 µM). Besides, the ED50 in the assay on Mus musculus [8] turned out to be 15.1 mg/kg; with Mus musculus [9], 0.6 mg/kg.

Take `O=C(O)c1cn(-c2ccc(F)cc2)c2cc(N3CCNCC3)c(F)cc2c1=O` [SARAFLOXACIN]: the MIC was determined as 0.39 µg/mL (≈ 1.01 µM) in assay [1]; 0.05 µg/mL (≈ 0.13 µM) in the assay with Escherichia coli [2] (setting [13]); 0.2 µg/mL (≈ 0.519 µM) with Klebsiella aerogenes; 0.2 µg/mL (≈ 0.519 µM) in the assay on Acinetobacter; 0.39 µg/mL (≈ 1.01 µM) against Pseudomonas aeruginosa [3]; 0.78 µg/mL (≈ 2.02 µM) in the assay on Streptococcus pyogenes. In addition, the MIC against Staphylococcus aureus [4] came out at 0.2 µg/mL (≈ 0.519 µM); in the assay on Klebsiella pneumoniae, 0.02 µg/mL (≈ 0.0519 µM); in the assay with Enterococcus faecium [10], 1.56 µg/mL (≈ 4.05 µM); in the assay with Escherichia coli [11], 0.05 µg/mL (≈ 0.13 µM); with Staphylococcus aureus [6], 0.2 µg/mL (≈ 0.519 µM); in the assay on Pseudomonas aeruginosa [7] it was 0.39 µg/mL (≈ 1.01 µM). For the same compound, the 50% effective dose (ED50) with Mus musculus [12] came to 4.3 mg/kg; in the assay on Mus musculus [9] it was 0.6 mg/kg.

Take `COc1ccc(-n2cc(C(=O)O)c(=O)c3cc(F)c(N4CCN(C)CC4)cc32)cc1`: the MIC was 50 µg/mL (≈ 122 µM) in assay [1]; 50 µg/mL (≈ 122 µM) with Escherichia coli [2] (setting [13]); 50 µg/mL (≈ 122 µM) in the assay with Klebsiella aerogenes; 50 µg/mL (≈ 122 µM) against Acinetobacter; 100 µg/mL (≈ 243 µM) in the assay on Pseudomonas aeruginosa [3]; 50 µg/mL (≈ 122 µM) against Streptococcus pyogenes. Moreover, the minimal inhibitory concentration (MIC) was 12.5 µg/mL (≈ 30.4 µM) in the assay with Staphylococcus aureus [4]; 12.5 µg/mL (≈ 30.4 µM) against Klebsiella pneumoniae; 100 µg/mL (≈ 243 µM) in the assay with Enterococcus faecium [10]; 12.5 µg/mL (≈ 30.4 µM) in the assay on Staphylococcus aureus [6]; 200 µg/mL (≈ 486 µM) against Pseudomonas aeruginosa [7].

For `CCC(=O)N1CCN(c2cc3c(cc2F)c(=O)c(C(=O)O)cn3-c2ccc(F)cc2)CC1`, the MIC in assay [1] worked out at 0.78 µg/mL (≈ 1.77 µM); with Escherichia coli [2] (setting [13]) it was 1.56 µg/mL (≈ 3.53 µM); in the assay with Klebsiella aerogenes, 3.1 µg/mL (≈ 7.02 µM); against Acinetobacter it was 6.2 µg/mL (≈ 14 µM); in the assay on Pseudomonas aeruginosa [3], 12.5 µg/mL (≈ 28.3 µM); against Streptococcus pyogenes, 1.56 µg/mL (≈ 3.53 µM). Moreover, the minimum inhibitory concentration (MIC) in the assay on Staphylococcus aureus [4] was 0.2 µg/mL (≈ 0.453 µM); with Klebsiella pneumoniae, 0.78 µg/mL (≈ 1.77 µM); with Enterococcus faecium [10] it was 6.2 µg/mL (≈ 14 µM); in the assay with Staphylococcus aureus [6] it was 0.2 µg/mL (≈ 0.453 µM); against Pseudomonas aeruginosa [7], 12.5 µg/mL (≈ 28.3 µM).

Regarding `O=C(O)c1cn(-c2ccc(F)cc2)c2cc(N3CCOCC3)c(F)cc2c1=O`, the minimal inhibitory concentration (MIC) amounted to 0.2 µg/mL (≈ 0.518 µM) in assay [1]; 0.39 µg/mL (≈ 1.01 µM) in the assay with Escherichia coli [2] (setting [13]); 0.78 µg/mL (≈ 2.02 µM) against Klebsiella aerogenes; 0.78 µg/mL (≈ 2.02 µM) in the assay with Acinetobacter; 3.1 µg/mL (≈ 8.02 µM) against Pseudomonas aeruginosa [3]; 1.56 µg/mL (≈ 4.04 µM) with Streptococcus pyogenes. Also, the MIC against Staphylococcus aureus [4] came out at 0.1 µg/mL (≈ 0.259 µM); against Klebsiella pneumoniae, 0.39 µg/mL (≈ 1.01 µM); with Enterococcus faecium [10], 1.56 µg/mL (≈ 4.04 µM); in the assay on Staphylococcus aureus [6], 0.1 µg/mL (≈ 0.259 µM); against Pseudomonas aeruginosa [7], 3.1 µg/mL (≈ 8.02 µM).

For the origin of these results see ChEMBL document CHEMBL1122831, “Synthesis and structure-activity relationships of novel arylfluoroquinolone antibacterial agents” (1985).
